The results in this text go back to ChEMBL document CHEMBL1142735, “Discovery of a new series of centrally active tricyclic isoxazoles combining serotonin (5-HT) reuptake inhibition with alpha2-adrenoceptor blocking activity” (J Med Chem, 2005).

pKi: −log10 of the molar value.

For test [1], the target named is Sodium-dependent serotonin transporter (Homo sapiens, UniProt P31645). In words: Binding affinity for serotonin transporter. The essentials: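 Human platelet membranes (50 µg protein) in 50 mM Tris-HCl pH 7.4 with 120 mM NaCl and 5 mM KCl. Competition against [3H]paroxetine (0.5 nM), 60 min at 25 °C. Nonspecific binding defined with imipramine (1 µM). Filtration over 0.1% PEI-presoaked GF/B, washed with incubation buffer. Sigmoidal fit of specific binding; Ki via Cheng-Prusoff.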

For test [2], the target named is T1, Alpha-2C adrenergic receptor (Homo sapiens, UniProt P18825).
T1 sequence (P18825 whole entry): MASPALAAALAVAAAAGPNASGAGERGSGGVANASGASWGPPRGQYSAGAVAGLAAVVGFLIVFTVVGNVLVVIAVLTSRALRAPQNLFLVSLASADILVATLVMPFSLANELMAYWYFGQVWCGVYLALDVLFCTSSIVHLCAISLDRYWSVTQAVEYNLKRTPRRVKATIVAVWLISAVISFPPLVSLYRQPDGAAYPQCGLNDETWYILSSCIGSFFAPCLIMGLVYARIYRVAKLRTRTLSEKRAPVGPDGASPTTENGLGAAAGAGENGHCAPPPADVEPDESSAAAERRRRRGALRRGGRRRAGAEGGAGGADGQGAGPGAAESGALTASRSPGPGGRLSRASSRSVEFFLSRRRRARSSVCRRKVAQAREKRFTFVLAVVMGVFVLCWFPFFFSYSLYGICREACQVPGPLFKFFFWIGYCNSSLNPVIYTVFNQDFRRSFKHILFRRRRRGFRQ
In words: Binding affinity for alpha-2C adrenergic receptor. The essentials:
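Human alpha2C receptor stably expressed in CHO cell membranes (5-10 µg protein) in 25 mM glycylglycine, pH 7.6. Competition against [3H]rauwolscine (1 nM), 30 min at 25 °C. Nonspecific binding defined with spiroxatrine (1 µM). Rapid filtration over GF/B, washed with ice-cold 50 mM Tris-HCl pH 8.0, scintillation counting. Sigmoidal curves fitted; Ki by Cheng-Prusoff.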

Chain of Sodium-dependent serotonin transporter (P31645 whole entry): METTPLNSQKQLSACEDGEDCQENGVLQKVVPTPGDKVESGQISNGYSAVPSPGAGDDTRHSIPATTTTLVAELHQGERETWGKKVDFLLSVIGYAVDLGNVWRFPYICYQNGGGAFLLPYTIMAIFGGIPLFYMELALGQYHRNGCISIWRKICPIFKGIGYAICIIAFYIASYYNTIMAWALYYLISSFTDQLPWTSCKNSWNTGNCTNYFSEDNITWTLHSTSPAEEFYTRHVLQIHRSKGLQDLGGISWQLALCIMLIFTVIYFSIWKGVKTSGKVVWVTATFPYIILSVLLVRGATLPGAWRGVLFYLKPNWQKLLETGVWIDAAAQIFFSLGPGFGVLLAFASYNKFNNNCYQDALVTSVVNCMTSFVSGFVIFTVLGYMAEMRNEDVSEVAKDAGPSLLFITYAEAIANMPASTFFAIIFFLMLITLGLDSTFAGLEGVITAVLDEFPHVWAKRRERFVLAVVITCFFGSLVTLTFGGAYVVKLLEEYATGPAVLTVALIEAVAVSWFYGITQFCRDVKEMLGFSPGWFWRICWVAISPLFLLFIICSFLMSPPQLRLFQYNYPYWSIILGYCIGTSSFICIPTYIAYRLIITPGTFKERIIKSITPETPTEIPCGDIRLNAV

For the compound `COCC(=O)Oc1ccc2c(c1)OC[C@@H]1C2=NO[C@H]1CN1CCN(C/C(C)=C/c2ccccc2)CC1`, the results for the pKi in test [1] and in test [2] were 8.24 and 9.70, respectively.
In the case of `C/C(=C\c1ccccc1)CN1CCN(C[C@@H]2ON=C3c4ccc(OC(=O)C5CC5)cc4OC[C@H]32)CC1`, the pKi was 7.59 in test [1] and 9.52 in test [2].
In turn, `COc1ccc2c(c1)OC[C@@H]1C2=NO[C@H]1CN1CCN(C/C(C)=C/c2ccccc2)CC1` showed a pKi in test [2] of 9.70.
As to `CC(=O)Oc1ccc2c(c1)OC[C@@H]1C2=NO[C@H]1CN1CCN(C/C(C)=C/c2ccccc2)CC1`, the figures for the pKi in test [1] and in test [2] were 8.11 and 9.70, respectively.
In test [1], `C/C(=C\c1ccccc1)CN1CCN(C[C@@H]2ON=C3c4ccc(OCCN(C)C)cc4OC[C@H]32)CC1` had a pKi of 8.46.
Regarding `C/C(=C\c1ccccc1)CN1CCN(C[C@@H]2ON=C3c4ccc(OC(=O)C(C)(C)C)cc4OC[C@H]32)CC1`, the pKi was 7.92 in test [1] and 8.80 in test [2].
In the case of `CCOCCOCCOc1ccc2c(c1)OC[C@@H]1C2=NO[C@H]1CN1CCN(C/C(C)=C/c2ccccc2)CC1`, the figures for the pKi in test [1] and in test [2] were 7.77 and 9.70, respectively.
`C=CC(=O)Oc1ccc2c(c1)OC[C@@H]1C2=NO[C@H]1CN1CCN(C/C(C)=C/c2ccccc2)CC1`: the pKi in test [1] was 7.39; in test [2], 9.30.
`C/C(=C\c1ccccc1)CN1CCN(C[C@@H]2ON=C3c4ccc(O)cc4OC[C@H]32)CC1`: the pKi in test [1] was 8.44.
Turning to `COc1cc2c(cc1OC)C1=NO[C@@H](CN3CCN(CCOc4ccc(F)cc4)CC3)[C@@H]1CN2`, the pKi is 6.81 in test [1] and 8.80 in test [2].
In the case of `CN1C[C@@H]2C(=NO[C@H]2CN2CCN(C/C=C/c3ccccc3)CC2)c2ccccc21`, the pKi in test [1] was 7.80; in test [2], 8.35.
As to `COc1ccc2c(c1)C=C[C@@H]1C2=NO[C@H]1CN1CCN(Cc2ccc3ccccc3c2)CC1`, the pKi in test [1] is 8.85; in test [2], 8.20.
As for `CCNC(=O)N1C[C@@H]2C(=NO[C@H]2CN2CCN(C/C=C/c3ccccc3)CC2)c2ccccc21`, the figures for the pKi in test [1] and in test [2] were 7.64 and 8.57, respectively.
Regarding `COc1cc2c(cc1OC)C1=NO[C@@H](CN3CCN(Cc4ccc(Cl)cc4)CC3)[C@@H]1CN2`, the pKi in test [1] was 6.82; in test [2], 7.64.
Consider `CCOC(=O)N1C[C@@H]2C(=NO[C@H]2CN2CCN(C/C=C/c3ccccc3)CC2)c2ccccc21`, for which the pKi in test [1] is 8.59; in test [2], 8.01.
The matching figures for `COc1cc2c(cc1OC)C1=NO[C@@H](CN3CCN(Cc4ccc5ccccc5c4)CC3)[C@@H]1CN2`: 8.82 and 7.92.
Take `COc1cc2c(cc1OC)N(C)C[C@@H]1C2=NO[C@H]1CN1CCN(CCCC(C)=Cc2ccccc2)CC1`: the pKi in test [1] is 6.98; in test [2] it was 8.40.
In test [2], `C(=C\c1ccccc1)/CN1CCN(C[C@@H]2ON=C3c4ccccc4OC[C@H]32)CC1` had a pKi of 8.77.
As for `C1=C[C@@H]2C(=NO[C@H]2CN2CCN(C/C=C/c3ccccc3)CC2)c2ccccc21`, the figures for the pKi in test [1] and in test [2] were 6.97 and 6.95, respectively.
As for `COc1cc2c(cc1OC)C1=NO[C@@H](CN3CCN(Cc4ccc5ncccc5c4)CC3)[C@@H]1CN2`, the pKi is 7.66 in test [1] and below 6.00 in test [2].
For the compound `C(=C\c1ccccc1)/CN1CCN(C[C@@H]2ON=C3c4ccccc4NC[C@H]32)CC1`, the pKi was 7.08 in test [1] and 7.82 in test [2].
As for `COc1ccc2c(c1)C=C[C@@H]1C2=NO[C@H]1CN1CCN(C/C=C/c2ccccc2)CC1`, the pKi in test [1] is 8.14; in test [2], 8.41.
Take `COc1cc2c(cc1OC)C1=NO[C@@H](CN3CCN(C/C=C/c4ccccc4)CC3)[C@@H]1CN2`: the pKi in test [1] was 8.01; in test [2] it was 8.27.
In the case of `c1ccc2c(c1)NC[C@@H]1C2=NO[C@H]1CN1CCN(Cc2ccc3ccccc3c2)CC1`, the results for the pKi in test [1] and in test [2] were 9.30 and 8.02, respectively.
Take `COc1cc2c(cc1OC)C1=NO[C@@H](CN3CCN(C/C(C)=C/c4ccccc4)CC3)[C@@H]1CN2`: the pKi in test [1] was 8.05; in test [2], 10.00.
The matching figures for `C/C(=C\c1ccccc1)CN1CCN(C[C@@H]2ON=C3c4ccc(OC5CCCC5)cc4OC[C@H]32)CC1`: 7.25 and 9.30.
On to `C/C(=C\c1ccccc1)CN1CCN(C[C@@H]2ON=C3c4ccc(OC(=O)c5ccncc5)cc4OC[C@H]32)CC1`, for which the pKi in test [1] was 7.89; in test [2], 9.30.
Turning to `CC(=O)N1C[C@@H]2C(=NO[C@H]2CN2CCN(CCC/C=C/c3ccccc3)CC2)c2ccccc21`, the pKi was 7.21 in test [1] and 7.96 in test [2].
In the same order, the values of `COCCOc1ccc2c(c1)OC[C@@H]1C2=NO[C@H]1CN1CCN(C/C(C)=C/c2ccccc2)CC1` are 8.35 and 10.52.

As usually defined, the pKi is −log10 of the Ki, conventionally taken in molar units.
